Measured values reported in ChEMBL document CHEMBL1134641, “Progress toward the development of a safe and effective agent for treating reentrant cardiac arrhythmias: synthesis and evaluation of ibutilide analogues with enhanced metabolic stability and diminished proarrhythmic potential” (2001).

What was measured:
Canis familiaris [1] = test: Atrial effective refractory period (AERP) measured in canine just after inducing atrial flutter (AFL) termination by the compound at a dose of 12.0 uM/kg; assay type: functional, Canis lupus familiaris, Heart
Canis familiaris [2] = test: Idioventricular heart rate (IVR) measured in canine 24-h Infarction model at an cumulative intravenous dose of 0.72 uM/kg; assay type: functional, Canis lupus familiaris
Summary of the method: (§1)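 Male mongrel dogs (16-22 kg) with LAD permanently ligated in two stages; studied 24 h later. […] given IV in sequential doses to cumulative 0.24, 0.72, 2.4 µmol/kg. Saline controls (n=8) received vehicle, then a single IV 2.4 µmol/kg dose at the end. Measurements taken at baseline and 15 min after each dose. Means ± SEM, paired t-test, p ≤ 0.05.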

Canis familiaris [3] = test: Atrial effective refractory period (AERP) measured in canine just after inducing atrial flutter (AFL) termination by the compound at a dose of 0.24 umol/kg; assay type: functional, Canis lupus familiaris, Heart
Canis familiaris [4] = test: QT interval measured in canine just after inducing atrial flutter (AFL) termination by the compound at a dose of 0.24 umol/kg; assay type: functional, Canis lupus familiaris, Heart
Canis familiaris [5] = test: QT interval measured in canine just after inducing atrial flutter (AFL) termination by the compound at a dose of 2.4 uM/kg; assay type: functional, Canis lupus familiaris, Heart
Summary of the method: (§2)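 Conscious, sling-restrained dogs with chronically implanted electrodes, studied after 2 weeks of recovery. Sustained AFL (>5 min) induced. Compound in saline given iv every 5 min to cumulative 0.024-12.0 µmol/kg. At AFL termination, HR, QT (paced cycle length 300 ms), AERP and VERP measured. Measurements then taken 3 min after each further dose. Significance p≤0.05 vs baseline.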

Canis familiaris [6] = test: Atrial effective refractory period (AERP) measured in canine just after inducing atrial flutter (AFL) termination by the compound at a dose of 1.2 uM/kg; assay type: functional, Canis lupus familiaris, Heart
Canis familiaris [7] = test: Ventricular effective refractory (VEPR) period measured in canine 24-h Infarction model at an cumulative intravenous dose of 2.4 uM/kg; assay type: functional, Canis lupus familiaris, Heart
Summary of the method: (§3)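 Male mongrel dogs (16-22 kg) with LAD permanently ligated in two stages, studied 24 h after ligation. Compound given in saline (6.0 µmol/mL) as sequential intravenous doses to reach cumulative 0.24, 0.72 and 2.4 µmol/kg. VERP and other measurements taken at baseline and 15 min after each dose. Saline-dosed dogs served as controls. Results are means ± SEM, paired t-test, p ≤ 0.05.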

Canis familiaris [8] = test: Number of canine in which sustained ventricular tachycardia (SVT) was observed in PES-induced arrhythmias at an cumulative intravenous dose of 0.24 uM/kg; assay type: functional, Canis lupus familiaris, Cardiac ventricle
Summary of the method: (§4)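 Male mongrel dogs (16-22 kg) with LAD ligated in two stages, studied 24 h later. Programmed electrical stimulation at baseline and 15 min after each iv dose in saline (cumulative 0.24, 0.72, 2.4 µmol/kg). Saline controls then received a single 2.4 µmol/kg iv dose. Responses scored as NI (≤15 beats), NSVT (>15 beats, ends within 30 s), SVT (>30 s, needing pacing or cardioversion) or VF. A positive response was repeated.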

Canis familiaris [9] = test: Number of canine in which ventricular fibrillation (VF) was observed in PES-induced arrhythmias at an cumulative intravenous dose of 0.24 uM/kg; assay type: functional, Canis lupus familiaris, Cardiac ventricle; summary of the method: as §4
Canis familiaris [10] = test: Number of canine in which sustained ventricular tachycardia (SVT) was observed in PES-induced arrhythmias at an cumulative intravenous dose of 0.72 uM/kg; assay type: functional, Canis lupus familiaris, Cardiac ventricle; summary of the method: as §4
Canis familiaris [11] = test: QT interval measured in canine 24-h Infarction model at a single intravenous dose of 2.4 uM/kg; assay type: functional, Canis lupus familiaris
Summary of the method: (§5)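 Dogs 24 h after two-stage LAD ligation. Compound in saline given iv in sequential doses (cumulative 0.24, 0.72, 2.4 µmol/kg); saline controls then given a single 2.4 µmol/kg iv dose. HR, IVR, BP, QT, spontaneous arrhythmias/min, ERPs and MAPD90 measured at baseline and 15 min after each dose. Means ± SEM, paired t-test, p≤0.05.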

Canis familiaris [12] = test: Heart rate measured in canine 24-h Infarction model at an cumulative intravenous dose of 0.72 uM/kg; assay type: functional, Canis lupus familiaris; summary of the method: as §1
Canis familiaris [13] = test: QT interval measured in canine 24-h Infarction model at an cumulative intravenous dose of 0.24 uM/kg; assay type: functional, Canis lupus familiaris; summary of the method: as §5
Canis familiaris [14] = test: QT interval measured in canine 24-h Infarction model at an cumulative intravenous dose of 0.72 uM/kg; assay type: functional, Canis lupus familiaris; summary of the method: as §5
Canis familiaris [15] = test: Atrial effective refractory period (AERP) measured in canine just after inducing atrial flutter (AFL) termination by the compound at a dose of 7.2 uM/kg; assay type: functional, Canis lupus familiaris, Heart
Canis familiaris [16] = test: Heart Rate measured in canine just after inducing atrial flutter (AFL) termination by the compound at a dose of 0.6 umol/kg; assay type: functional, Canis lupus familiaris
Canis familiaris [17] = test: Ventricular effective refractory period ([…]) measured in canine just after inducing atrial flutter (AFL) termination by the compound at a dose of 0.24 umol/kg; assay type: functional, Canis lupus familiaris, Heart
Summary of the method: (§6)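 Conscious dogs, loosely restrained in a sling, with exteriorized electrode leads, studied 2 weeks after instrumentation. AFL was induced and counted as sustained if it lasted 5 min. Compound in saline given intravenously every 5 min to cumulative 0.024-12.0 µmol/kg. VERP was measured at AFL termination and 3 min after each dose. Results are means ± SEM versus baseline, p ≤ 0.05.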

Canis familiaris [18] = test: Heart rate measured in canine 24-h Infarction model at an cumulative intravenous dose of 2.4 uM/kg; assay type: functional, Canis lupus familiaris; summary of the method: as §1
Canis familiaris [19] = test: Ventricular MAPD90 measured in canine 24-h Infarction model at an cumulative intravenous dose of 0.24 uM/kg; assay type: functional, Canis lupus familiaris, Heart; summary of the method: as §5
Canis familiaris [20] = test: Ventricular effective refractory period ([…]) measured in canine just after inducing atrial flutter (AFL) termination by the compound at a dose of 0.6 umol/kg; assay type: functional, Canis lupus familiaris, Heart; summary of the method: as §6
Canis familiaris [21] = test: Heart rate measured in canine 24-h Infarction model at an cumulative intravenous dose of 0.24 uM/kg; assay type: functional, Canis lupus familiaris; summary of the method: as §1
Canis familiaris [22] = test: Number of canine in which nonsustained ventricular tachycardia (NSVT) was observed in PES-induced arrhythmias at an cumulative intravenous dose of 0.24 uM/kg; assay type: functional, Canis lupus familiaris, Cardiac ventricle; summary of the method: as §4
Canis familiaris [23] = test: Ventricular effective refractory period ([…]) measured in canine just after inducing atrial flutter (AFL) termination by the compound at a dose of 2.4 uM/kg; assay type: functional, Canis lupus familiaris, Heart; summary of the method: as §6
Canis familiaris [24] = test: Atrial effective refractory period (AERP) measured in canine just after inducing atrial flutter (AFL) termination by the compound at a dose of 0.6 umol/kg; assay type: functional, Canis lupus familiaris, Heart
Canis familiaris [25] = test: Ventricular effective refractory (VEPR) period measured in canine 24-h Infarction model at an cumulative intravenous dose of 0.72 uM/kg; assay type: functional, Canis lupus familiaris, Heart; summary of the method: as §3
Canis familiaris [26] = test: Heart Rate measured in canine just after inducing atrial flutter (AFL) termination by the compound at a dose of 0.24 umol/kg; assay type: functional, Canis lupus familiaris
Canis familiaris [27] = test: Ventricular effective refractory period ([…]) measured in canine just after inducing atrial flutter (AFL) termination by the compound at a dose of 7.2 uM/kg; assay type: functional, Canis lupus familiaris, Heart; summary of the method: as §6
Canis familiaris [28] = test: Heart Rate measured in canine just after inducing atrial flutter (AFL) termination by the compound at a dose of 9.6 uM/kg; assay type: functional, Canis lupus familiaris
Canis familiaris [29] = species on record: Canis familiaris; test: QT interval measured in canine just after inducing atrial flutter (AFL) termination by the compound; assay type: functional, Canis lupus familiaris, Heart; summary of the method: as §2
Canis familiaris [30] = test: Number of canine in which sustained ventricular tachycardia (SVT) was observed in PES-induced arrhythmias at an cumulative intravenous dose of 2.4 uM/kg; assay type: functional, Canis lupus familiaris, Cardiac ventricle; summary of the method: as §4

Question: Which AERP (Canis familiaris [1]) does the source give for CCN(CCCCCC(C)(C)F)CCC[C@H](O)c1ccc(NS(C)(=O)=O)cc1.O=C(O)/C=C/C(=O)O here?
Answer: 164 ms

Question: And the IVR (Canis familiaris [2])?
Answer: 130 beats min-1

Question: And the AERP (Canis familiaris [3])?
Answer: 160 ms

Question: And the QT interval (Canis familiaris [4])?
Answer: 196 ms

Question: And the QT interval (Canis familiaris [5])?
Answer: 213 ms

Question: What about the AERP (Canis familiaris [6]) of the same compound?
Answer: 160 ms

Question: And the VERP (Canis familiaris [7])?
Answer: 185 ms

Question: And the No. of canine (Canis familiaris [8])?
Answer: 1

Question: What about the No. of canine (Canis familiaris [9]) of the same compound?
Answer: 0

Question: What about the No. of canine (Canis familiaris [10]) of the same compound?
Answer: 2

Question: What about the QT interval (Canis familiaris [11]) of the same compound?
Answer: 238 ms

Question: And the HR (Canis familiaris [12])?
Answer: 146 beats min-1

Question: What about the QT interval (Canis familiaris [13]) of the same compound?
Answer: 211 ms

Question: What about the QT interval (Canis familiaris [14]) of the same compound?
Answer: 218 ms

Question: What about the AERP (Canis familiaris [15]) of the same compound?
Answer: 162 ms

Question: What about the HR (Canis familiaris [16]) of the same compound?
Answer: 111 beats min-1

Question: And the VERP (Canis familiaris [17])?
Answer: 142 ms

Question: What about the HR (Canis familiaris [18]) of the same compound?
Answer: 135 beats min-1

Question: What about the “Ventricular MAPD90” value (Canis familiaris [19]) of the same compound?
Answer: 162 ms

Question: What about the VERP (Canis familiaris [20]) of the same compound?
Answer: 141 ms

Question: What about the HR (Canis familiaris [21]) of the same compound?
Answer: 155 beats min-1

Question: And the No. of canine (Canis familiaris [22])?
Answer: 2

Question: And the VERP (Canis familiaris [23])?
Answer: 143 ms

Question: What about the AERP (Canis familiaris [24]) of the same compound?
Answer: 153 ms

Question: And the VERP (Canis familiaris [25])?
Answer: 170 ms

Question: What about the HR (Canis familiaris [26]) of the same compound?
Answer: 128 beats min-1

Question: And the VERP (Canis familiaris [27])?
Answer: 140 ms

Question: And the HR (Canis familiaris [28])?
Answer: 114 beats min-1

Question: And the QT interval (Canis familiaris [29])?
Answer: 202 ms

Question: What about the No. of canine (Canis familiaris [30]) of the same compound?
Answer: 0
